For one compound, Activity and T/C results are on record in ChEMBL document CHEMBL3243962, “Antileukemic activity of derivatives of 1,2-dimethyl-3,4-bis(hydroxymethyl)-5-phenylpyrrole bis(N-methylcarbamate)” (J Med Chem, 1979).

The test system of data set [1] is Mus musculus. Kind of data set: Toxicity in mouse P388 cells allografted CD2F1 mouse assessed as body weight loss at 120 mg/kg, ip of total 9 doses starting 24 hrs post tumor inoculation measured on day 5 of inoculation relative to control. The note with it: in vivo. Details: dose 120 mg/kg, route intraperitoneal. Format: organism-based. An outline of the steps: (§1)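 Male CD2F1 mice inoculated ip with 6×10^6 P388 leukemia cells. Compounds given ip as distilled water–Tween 80 suspension, nine daily doses starting 24 h after inoculation; six mice per dose group. Treated-minus-control body-weight change (T − C) and toxicity-day survivors recorded on day 5 (4 days after first dose).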

The subject of data set [2] is Mus musculus. Kind of data set: Toxicity in mouse P388 cells allografted CD2F1 mouse assessed as body weight loss at 60 mg/kg, ip of total 9 doses starting 24 hrs post tumor inoculation measured on day 5 of inoculation relative to control. The note with it: in vivo. On the set-up: dose 60 mg/kg, route intraperitoneal. Format: organism-based. An outline of the steps: as §1

Data set [3] relates to P388. Kind of data set: Antitumor activity against mouse P388 cells allografted in CD2F1 mouse assessed as increase in mouse survival at 7.5 mg/kg, ip of total 9 doses starting 24 hrs post tumor inoculation measured on day 5 of inoculation relative to control. It is filed as functional. The settings on record: route intraperitoneal. An outline of the steps: (§2)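 Male CD2F1 mice inoculated ip with 6×10^6 P388 leukemia cells. Dosing was ip as a suspension in distilled water–Tween 80, nine daily doses starting 24 h after inoculation. Activity was read as median survival time of treated vs control mice (% T/C); % T/C ≥ 120 was considered significant. Groups were 6 mice.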

The test system of data set [4] is Mus musculus. The experiment in a line: Toxicity in mouse P388 cells allografted CD2F1 mouse assessed as body weight loss at 7.5 mg/kg, ip of total 9 doses starting 24 hrs post tumor inoculation measured on day 5 of inoculation relative to control. Format: organism-based. On the set-up: dose 7.5 mg/kg, route intraperitoneal. The settings on record: in vivo. An outline of the steps: as §1

Data set [5] has as its system Mus musculus. Kind of data set: Toxicity in mouse P388 cells allografted CD2F1 mouse assessed as mouse survival at 7.5 mg/kg, ip of total 9 doses starting 24 hrs post tumor inoculation measured on day 5 of inoculation relative to control. It is filed as organism-based. On the set-up: dose 7.5 mg/kg, route intraperitoneal. The note with it: in vivo. An outline of the steps: (§3)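 Male CD2F1 mice bearing ip P388 leukemia (6×10^6 cells) were dosed ip with nine daily doses in distilled water–Tween 80 suspension, starting 24 h after inoculation. Survivors per group of 6 were counted on day 5, i.e. 4 days after the first dose. Body-weight change of treated minus control mice was also recorded.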

The subject of data set [6] is Mus musculus. Kind of data set: Toxicity in mouse P388 cells allografted CD2F1 mouse assessed as mouse survival at 30 mg/kg, ip of total 9 doses starting 24 hrs post tumor inoculation measured on day 5 of inoculation relative to control. Format: organism-based. Details: dose 30 mg/kg, route intraperitoneal. The settings on record: in vivo. An outline of the steps: as §3

In data set [7] the test system is Mus musculus. Kind of data set: Toxicity in mouse P388 cells allografted CD2F1 mouse assessed as mouse survival at 15 mg/kg, ip of total 9 doses starting 24 hrs post tumor inoculation measured on day 5 of inoculation relative to control. Format: organism-based. On the set-up: dose 15 mg/kg, route intraperitoneal. The settings on record: in vivo. An outline of the steps: as §3

For data set [8], the system named is Mus musculus. Kind of data set: Toxicity in mouse P388 cells allografted CD2F1 mouse assessed as body weight loss at 15 mg/kg, ip of total 9 doses starting 24 hrs post tumor inoculation measured on day 5 of inoculation relative to control. It is filed as organism-based. On the set-up: dose 15 mg/kg, route intraperitoneal. The note with it: in vivo. An outline of the steps:
as §1

The test system of data set [9] is P388. Kind of data set: Antitumor activity against mouse P388 cells allografted in CD2F1 mouse assessed as increase in mouse survival at 30 mg/kg, ip of total 9 doses starting 24 hrs post tumor inoculation measured on day 5 of inoculation relative to control. It is filed as functional. The settings on record: route intraperitoneal. An outline of the steps:
as §2

Data set [10] concerns P388. The experiment in a line: Antitumor activity against mouse P388 cells allografted in CD2F1 mouse assessed as increase in mouse survival at 15 mg/kg, ip of total 9 doses starting 24 hrs post tumor inoculation measured on day 5 of inoculation relative to control. It is filed as functional. The note with it: route intraperitoneal. An outline of the steps: as §2
Data set [11] deals with P388. The experiment in a line: Antitumor activity against mouse P388 cells allografted in CD2F1 mouse assessed as increase in mouse survival at 60 mg/kg, ip of total 9 doses starting 24 hrs post tumor inoculation measured on day 5 of inoculation relative to control. It is filed as functional. The note with it: route intraperitoneal. An outline of the steps:
as §2

Data set [12] relates to Mus musculus. The experiment in a line: Toxicity in mouse P388 cells allografted CD2F1 mouse assessed as body weight loss at 30 mg/kg, ip of total 9 doses starting 24 hrs post tumor inoculation measured on day 5 of inoculation relative to control. Format: organism-based. The settings on record: in vivo. Details: dose 30 mg/kg, route intraperitoneal. An outline of the steps:
as §1

For the compound `CCCCOc1ccc(-c2c(COC(=O)NC)c(COC(=O)NC)c(C)n2C)cc1`, the Activity in data set [1] was 3.4 g; in data set [2] it was 4.1 g; in [4] it was 1.3 g; in [5] it was “Non-toxic”; in data set [6], “Non-toxic”; in [7], “Non-toxic”. For the same compound, the Activity in data set [8] stood at 2.1 g; in data set [12], 2.8 g. In addition, the T/C (commonly the result in the treated group divided by that in the control group, in per cent) turned out to be 137% in data set [3], 144% in [9], 146% in data set [10] and 90% in data set [11].
